Laboratory results taken from ChEMBL document CHEMBL4732032, “Discovery of novel JAK2 and EGFR inhibitors from a series of thiazole-based chalcone derivatives” (RSC Med Chem, 2021).

How the values were obtained:
[1] = target: T1, Epidermal growth factor receptor (Homo sapiens, UniProt P00533); assay: Inhibition of EGFR (unknown origin)
Procedure, shortened: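 ADP-Glo luminescent kinase assay in 40 mM Tris–HCl pH 7.5, 20 mM MgCl2, 0.1 mg/mL BSA. EGFR added at 1.25 ng/μL with inhibitor, then a mix of 5 μM ATP and 2.5 μM poly(Glu-Tyr); reaction run 1 h at room temperature. ADP-Glo reagent added for 40 min, then detection reagent for 30 min. Run in triplicate; % inhibition calculated against a no-inhibitor control.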

[2] = target: T1, Epidermal growth factor receptor; assay: Inhibition of human EGFR TK domain expressed in Escherichia coli BL21 (DE3) pLysS using poly-Glu-Tyr (51 to 68 residues) as substrate incubated for 1 hr by ADP-Glo assay
HEL 92.1.7 = assay: Cytotoxicity against human HEL 92.1.7 cells expressing JAK2 assessed as reduction in cell viability incubated for 72 hrs by presto blue reagent assay; assay type: functional, cell-based; conditions: HEL 92.1.7, 72 h
TF-1 = assay: Cytotoxicity against human TF-1 cells expressing JAK2 assessed as reduction in cell viability incubated for 72 hrs by presto blue reagent assay; assay type: functional, cell-based; conditions: TF-1, 72 h
[3] = Potency index, ratio of ruxolitinib IC50 to test compound IC50 for human HEL 92.1.7 cells expressing JAK2 assessed as reduction in cell viability incubated for 72 hrs by presto blue reagent assay; assay type: functional
[4] = target: Tyrosine-protein kinase JAK2 (Homo sapiens, UniProt O60674); assay: Inhibition of recombinant human JAK2 JH1 domain expressed in baculovirus infected insect cells using poly-Glu-Tyr (51 to 68 residues) as substrate incubated for 1 hr in presence of ATP by ADP-Glo assay
Vero = assay: Cytotoxicity against African green monkey Vero cells assessed as reduction in cell viability incubated for 72 hrs by MTT assay; conditions: Chlorocebus sabaeus
A-431 = assay: Cytotoxicity against human A-431 cells expressing EGFR assessed as reduction in cell viability incubated for 72 hrs by MTT assay; assay type: functional, cell-based; conditions: A-431, 72 h
A549 = assay: Cytotoxicity against human A549 cells expressing EGFR assessed as reduction in cell viability incubated for 72 hrs by MTT assay; assay type: functional, cell-based; conditions: A549, 72 h
[5] = Antiproliferative activity against human HMC 1.1 cells harboring KIT V560G mutant assessed as inhibition of cell proliferation measured after 72 hrs by MTS assay; assay type: functional, cell-based; conditions: HMC-1.1, 72 h
[6] = Potency index, ratio of erlotinib IC50 to test compound IC50 human A549 cells expressing EGFR assessed as reduction in cell viability incubated for 72 hrs by MTT assay; assay type: functional

T1 sequence (P00533 whole entry): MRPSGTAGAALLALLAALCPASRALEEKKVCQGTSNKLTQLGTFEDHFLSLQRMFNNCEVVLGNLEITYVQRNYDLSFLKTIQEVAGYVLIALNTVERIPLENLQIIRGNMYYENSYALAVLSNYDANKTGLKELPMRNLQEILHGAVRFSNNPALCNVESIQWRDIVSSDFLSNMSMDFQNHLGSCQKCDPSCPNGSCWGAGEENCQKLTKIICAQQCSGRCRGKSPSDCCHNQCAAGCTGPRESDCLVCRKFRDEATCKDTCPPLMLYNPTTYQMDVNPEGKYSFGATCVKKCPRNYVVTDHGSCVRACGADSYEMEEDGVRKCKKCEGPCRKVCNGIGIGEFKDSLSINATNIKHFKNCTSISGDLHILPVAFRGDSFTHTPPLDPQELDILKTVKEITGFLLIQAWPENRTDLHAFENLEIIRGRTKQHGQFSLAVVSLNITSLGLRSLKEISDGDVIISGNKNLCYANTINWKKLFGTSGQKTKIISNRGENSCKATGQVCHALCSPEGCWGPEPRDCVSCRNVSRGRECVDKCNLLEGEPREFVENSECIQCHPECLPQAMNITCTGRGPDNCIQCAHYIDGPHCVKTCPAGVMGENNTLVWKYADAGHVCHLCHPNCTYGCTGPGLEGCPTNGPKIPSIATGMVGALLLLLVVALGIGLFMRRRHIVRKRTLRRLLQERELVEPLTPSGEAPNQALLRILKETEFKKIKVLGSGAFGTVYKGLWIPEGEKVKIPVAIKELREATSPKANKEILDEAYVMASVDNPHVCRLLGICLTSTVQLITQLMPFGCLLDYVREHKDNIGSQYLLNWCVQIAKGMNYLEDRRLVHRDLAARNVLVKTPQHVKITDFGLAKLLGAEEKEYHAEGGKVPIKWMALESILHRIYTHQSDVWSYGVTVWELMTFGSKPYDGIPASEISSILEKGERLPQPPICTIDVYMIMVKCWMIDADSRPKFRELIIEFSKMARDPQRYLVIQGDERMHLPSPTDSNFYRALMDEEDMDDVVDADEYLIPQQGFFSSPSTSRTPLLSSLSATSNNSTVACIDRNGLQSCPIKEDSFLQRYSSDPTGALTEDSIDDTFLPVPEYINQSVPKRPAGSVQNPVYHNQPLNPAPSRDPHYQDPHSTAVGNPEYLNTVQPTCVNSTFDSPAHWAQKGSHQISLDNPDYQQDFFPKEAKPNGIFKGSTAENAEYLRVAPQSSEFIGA
Chain of Tyrosine-protein kinase JAK2 (O60674 whole entry, the tested form may be a part): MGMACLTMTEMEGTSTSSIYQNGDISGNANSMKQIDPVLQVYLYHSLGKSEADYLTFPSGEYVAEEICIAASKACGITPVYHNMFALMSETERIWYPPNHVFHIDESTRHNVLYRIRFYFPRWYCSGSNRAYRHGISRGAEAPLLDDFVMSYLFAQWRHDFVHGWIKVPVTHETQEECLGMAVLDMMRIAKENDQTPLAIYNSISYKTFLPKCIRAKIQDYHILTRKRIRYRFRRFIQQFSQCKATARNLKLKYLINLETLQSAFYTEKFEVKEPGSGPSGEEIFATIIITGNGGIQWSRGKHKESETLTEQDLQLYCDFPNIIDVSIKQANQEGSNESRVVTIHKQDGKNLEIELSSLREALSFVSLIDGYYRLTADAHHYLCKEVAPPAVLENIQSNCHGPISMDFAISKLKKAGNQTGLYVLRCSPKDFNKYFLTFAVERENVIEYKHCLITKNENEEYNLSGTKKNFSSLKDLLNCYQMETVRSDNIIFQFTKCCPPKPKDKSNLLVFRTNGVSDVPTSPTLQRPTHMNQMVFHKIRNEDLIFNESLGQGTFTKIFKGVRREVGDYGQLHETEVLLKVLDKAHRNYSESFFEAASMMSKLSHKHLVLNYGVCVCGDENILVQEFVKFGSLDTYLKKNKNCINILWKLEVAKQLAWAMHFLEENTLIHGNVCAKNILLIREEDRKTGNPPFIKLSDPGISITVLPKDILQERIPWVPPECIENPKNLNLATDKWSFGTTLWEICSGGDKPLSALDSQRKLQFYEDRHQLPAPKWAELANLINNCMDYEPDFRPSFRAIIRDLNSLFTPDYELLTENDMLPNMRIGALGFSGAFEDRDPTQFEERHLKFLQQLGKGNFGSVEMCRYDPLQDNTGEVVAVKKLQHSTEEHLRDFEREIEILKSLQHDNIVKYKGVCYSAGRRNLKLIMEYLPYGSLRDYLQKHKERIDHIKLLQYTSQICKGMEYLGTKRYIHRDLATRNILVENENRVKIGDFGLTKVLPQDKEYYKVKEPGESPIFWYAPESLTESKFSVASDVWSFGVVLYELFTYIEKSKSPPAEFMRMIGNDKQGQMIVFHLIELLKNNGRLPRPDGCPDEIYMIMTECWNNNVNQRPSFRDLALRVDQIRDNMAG

IC50 [2] [µM]	IC50 [4] [µM]	Compound	IC50 (HEL 92.1.7) [µM]	IC50 (TF-1) [µM]	Ratio IC50 [3]	IC50 (Vero) [µM]	IC50 (A-431) [µM]	IC50 (A549) [µM]	also measured
0.256	0.0203	CNc1nc(C)c(C(=O)/C=C/c2nccs2)s1	6.89	30.2	2	> 100	–	–	–
0.144	0.0176	CNc1nc(C)c(C(=O)/C=C/c2ccsc2)s1	9.96	32	2	–	–	–	–
0.0337	0.0339	CNc1nc(C)c(C(=O)/C=C/c2ccc(O)cc2)s1	–	–	–	> 100	8.04	16.3	Ratio IC50 [6]: 2

Continued, compound first:

Compound	IC50 [2] [µM]	IC50 [4] [µM]	IC50 (HEL 92.1.7) [µM]	IC50 (TF-1) [µM]	Ratio IC50 [3]	IC50 (Vero) [µM]	IC50 (A-431) [µM]	IC50 (A549) [µM]	also measured
O=C(Cc1csc2nc3ccccc3n12)Nc1ccccc1O	–	–	–	–	–	–	–	–	IC50 [1]: 0.055 µM
CNc1nc(C)c(C(=O)/C=C/c2cccs2)s1	–	–	–	–	–	> 100	28.5	62.1	–
Cc1cn(-c2cc(NC(=O)c3ccc(Nc4nc(-c5cccnc5)cs4)c(C)c3)cc(C(F)(F)F)c2)cn1	–	–	–	–	–	–	–	–	IC50 [5]: 0.138 µM
